Test system: MCF-7 cells
Assay: MTT assay, cytotoxicity on MCF-7 cells
Format: cell-based
Conditions: Homo sapiens, MCF7, 24 h, read-out: MTT assay IC50
Method in brief: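 Human breast cancer MCF-7 cells grown in DMEM with 10% FBS, penicillin and streptomycin at 37°C, 5% CO2. 10000 cells per well were seeded, cultured overnight, then exposed to test compound (1-200 µM) for 24 h. MTT at 0.5 mg/ml final was added for 3 h at 37°C. Formazan was dissolved in DMSO and read at 545 nm (630 nm reference). IC50 was taken from concentration-growth inhibition curves.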

**Q.** `Cc1ccc(-c2cc(C(F)(F)F)nn2-c2ccc(S(N)(=O)=O)cc2)cc1` [Celecoxib] was tested. Which IC50 did it give?
**A.** Its IC50 is 87.7 µM.
